From ChEMBL document CHEMBL1157800, “Hasubanan alkaloids with delta-opioid binding affinity from the aerial parts of Stephania japonica” (J Nat Prod, 2010)
pIC50: −log10 of the molar value.

Key:
Format in all cases: cell membranes
[1] = target: Delta-type opioid receptor (Homo sapiens, UniProt P41143); experiment: Displacement of [3H]deltorphin-2 from human delta opioid receptor expressed in HEK293 cell membrane
[2] = target: Mu-type opioid receptor (Homo sapiens) (UniProt P35372); experiment: Displacement of [3H]naloxone from mu opioid receptor expressed in CHO cell membrane at 10 uM
Chain of Mu-type opioid receptor (Homo sapiens) (P35372 whole entry): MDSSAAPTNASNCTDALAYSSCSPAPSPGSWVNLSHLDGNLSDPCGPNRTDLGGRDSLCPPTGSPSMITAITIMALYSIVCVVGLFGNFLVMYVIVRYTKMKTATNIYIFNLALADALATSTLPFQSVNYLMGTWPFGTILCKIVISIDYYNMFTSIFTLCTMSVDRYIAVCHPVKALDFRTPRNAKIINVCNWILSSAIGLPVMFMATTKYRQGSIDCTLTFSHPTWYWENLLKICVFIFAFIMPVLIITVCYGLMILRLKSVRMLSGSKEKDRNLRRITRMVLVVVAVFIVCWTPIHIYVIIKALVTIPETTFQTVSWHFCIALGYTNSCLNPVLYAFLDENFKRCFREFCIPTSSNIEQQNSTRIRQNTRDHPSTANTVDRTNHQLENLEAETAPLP
In short: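 Filtration binding with recombinant human µ receptor CHO cell membranes (0.017 mg/mL) and [3H]-naloxone (0.66 nM). Buffer: 50 mM Tris, 10 mM MgCl2, 1 mM EDTA, pH 7.4. Incubated 90 min, including 60 min shaking, at ca. 23 °C. Harvested onto PEI-presoaked GF/B mats, oven-dried at 50 °C, then liquid scintillation counted.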

[3] = target: Kappa-type opioid receptor (Homo sapiens) (UniProt P41145); experiment: Displacement of [3H]naloxone from kappa opioid receptor expressed in HEK293 cell membrane at 10 uM
Chain of Kappa-type opioid receptor (Homo sapiens) (P41145 whole entry): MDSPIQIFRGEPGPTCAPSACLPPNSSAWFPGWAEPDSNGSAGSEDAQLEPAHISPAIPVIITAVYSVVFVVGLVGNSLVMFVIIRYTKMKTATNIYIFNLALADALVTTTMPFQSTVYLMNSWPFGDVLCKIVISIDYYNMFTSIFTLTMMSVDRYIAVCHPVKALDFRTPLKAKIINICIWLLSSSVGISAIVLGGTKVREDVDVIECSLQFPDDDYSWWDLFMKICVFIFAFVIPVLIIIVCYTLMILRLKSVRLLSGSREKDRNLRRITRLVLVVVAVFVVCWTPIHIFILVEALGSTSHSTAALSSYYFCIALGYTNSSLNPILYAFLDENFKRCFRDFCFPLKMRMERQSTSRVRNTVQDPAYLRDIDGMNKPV

Chain of Delta-type opioid receptor (P41143 whole entry): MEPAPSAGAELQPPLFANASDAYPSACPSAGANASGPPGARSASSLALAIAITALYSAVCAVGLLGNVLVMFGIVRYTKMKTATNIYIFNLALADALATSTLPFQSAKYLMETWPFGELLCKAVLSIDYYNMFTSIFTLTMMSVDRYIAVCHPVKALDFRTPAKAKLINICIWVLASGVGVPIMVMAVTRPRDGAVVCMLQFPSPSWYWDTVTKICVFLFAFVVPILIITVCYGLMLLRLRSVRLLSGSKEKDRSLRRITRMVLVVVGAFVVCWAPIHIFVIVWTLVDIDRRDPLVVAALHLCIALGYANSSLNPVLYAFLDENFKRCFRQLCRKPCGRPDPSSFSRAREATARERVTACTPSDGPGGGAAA

Compound: COc1ccc2c(c1O)[C@@]13CCN(C)[C@@]14C[C@@H]2O[C@]4(OC)[C@@H](OC)[C@@H](O)C3
- pIC50 [1]: 5.68
- inhibition [2]: 68%
- inhibition [3]: 0%

Compound: COc1ccc2c(c1O)[C@@]13CC(=O)N(C)[C@@]14C[C@@H]2O[C@]4(OC)[C@@H](OC)[C@@H](OC(=O)/C=C/c1ccccc1)C3
- pIC50 [1]: 5.29
- inhibition [2]: 74%
- inhibition [3]: 0%

Compound: COC1=CC[C@]23CCN(C)[C@@]24C[C@H](O[C@@]14O)c1ccc(OC)c(O)c13 [PROSTEPHABYSSINE]
- pIC50 [1]: 5.26
- inhibition [2]: 67%
- inhibition [3]: 0%

Compound: COc1ccc(/C=C/C(=O)O[C@H]2C[C@]34CCN(C)[C@@]35C[C@H](O[C@]5(OC)[C@H]2OC)c2ccc(OC)c(O)c24)cc1O
- pIC50 [1]: 4.95
- inhibition [2]: 56%
- inhibition [3]: 0%

Compound: COC1=C2[C@@H]3Cc4ccc(OC)c(O)c4[C@]2(CCN3)C[C@H](O)[C@@H]1O [SINOCOCULINE]
- pIC50 [1]: 4.43
- inhibition [2]: 54%
- inhibition [3]: 0%

Compound: COC1=C(OC)[C@]23CCc4ccc(OC)c(O)c4[C@]2(CCN3C)CC1=O [AKNADININE]
- pIC50 [1]: 4.34
- inhibition [2]: 68%
- inhibition [3]: 0%

Compound: COc1ccc2c(c1O)[C@@]13CCN(C)[C@@]14C[C@@H]2O[C@]4(O)[C@@H](OC)[C@@H](O)C3 [LONGANINE]
- pIC50 [1]: 6.15
- inhibition [2]: 68%
- inhibition [3]: 0%

Compound: COC1=C(OC)[C@]23CCc4ccc(OC)c(O)c4[C@@]2(CC1=O)CC(=O)N3C
- pIC50 [1]: 4.77
- inhibition [2]: 49%
- inhibition [3]: 0%

Compound: COc1ccc2c(c1O)[C@@]13CCN(C)[C@@]14C[C@@H]2O[C@]4(OC)[C@@H](O)[C@@H](OC(=O)/C=C/c1ccccc1)C3
- pIC50 [1]: 5.60
- inhibition [2]: 54%
- inhibition [3]: 0%
